In ChEMBL document CHEMBL1153511, “Synthesis and biological evaluation of sphingosine kinase substrates as sphingosine-1-phosphate receptor prodrugs” (2009):
Active and inactive are the calls of the source. The rule behind the calls is not given here.

Key:
[1] = target: T1, Sphingosine kinase 2 (Homo sapiens) (UniProt Q9NRA0); experiment: Activity at human SPHK2 at 15 uM
T1 sequence (whole entry): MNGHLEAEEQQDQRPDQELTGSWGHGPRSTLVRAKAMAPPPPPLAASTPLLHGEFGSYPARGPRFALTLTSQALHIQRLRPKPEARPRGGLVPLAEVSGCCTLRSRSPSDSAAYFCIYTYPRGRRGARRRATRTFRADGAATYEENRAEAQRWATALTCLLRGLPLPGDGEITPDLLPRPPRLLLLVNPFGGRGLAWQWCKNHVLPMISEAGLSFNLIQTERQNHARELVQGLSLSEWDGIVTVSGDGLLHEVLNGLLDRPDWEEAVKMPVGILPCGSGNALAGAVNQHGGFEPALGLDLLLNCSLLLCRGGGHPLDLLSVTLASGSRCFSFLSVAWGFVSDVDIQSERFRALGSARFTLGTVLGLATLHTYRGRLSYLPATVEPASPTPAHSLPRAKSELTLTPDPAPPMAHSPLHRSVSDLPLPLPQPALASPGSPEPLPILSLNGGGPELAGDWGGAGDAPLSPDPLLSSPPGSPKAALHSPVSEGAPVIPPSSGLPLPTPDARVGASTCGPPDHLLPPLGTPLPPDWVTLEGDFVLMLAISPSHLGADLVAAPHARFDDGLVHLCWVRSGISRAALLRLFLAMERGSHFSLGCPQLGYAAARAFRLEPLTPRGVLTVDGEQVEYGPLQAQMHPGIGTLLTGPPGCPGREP

Mus musculus = experiment: Induction of S1P1-mediated lymphopenia in mouse assessed as lymphocyte depletion at 10 mg/kg, ip after 20 hrs; type: functional; conditions: route intraperitoneal
Procedure, shortened: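 Mice received a single ip injection. Lymphocyte depletion from peripheral blood was assessed 20 h after dosing.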

[2] = target: Sphingosine kinase 1 (Homo sapiens) (UniProt Q9NYA1); experiment: Activity at human SPHK1 at 100 uM
Chain of Sphingosine kinase 1 (Homo sapiens) (Q9NYA1 whole entry): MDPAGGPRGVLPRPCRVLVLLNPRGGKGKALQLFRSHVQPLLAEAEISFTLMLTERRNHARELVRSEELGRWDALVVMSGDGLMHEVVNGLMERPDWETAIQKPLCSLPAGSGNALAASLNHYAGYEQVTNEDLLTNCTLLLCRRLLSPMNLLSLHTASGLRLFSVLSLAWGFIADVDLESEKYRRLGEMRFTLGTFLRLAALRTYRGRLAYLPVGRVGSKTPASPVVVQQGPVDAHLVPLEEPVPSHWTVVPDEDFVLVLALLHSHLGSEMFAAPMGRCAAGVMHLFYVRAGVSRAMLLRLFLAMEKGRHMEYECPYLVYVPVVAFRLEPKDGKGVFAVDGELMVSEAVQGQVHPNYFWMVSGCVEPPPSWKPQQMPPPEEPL

[3] = target: Sphingosine 1-phosphate receptor 3 (Homo sapiens) (UniProt Q99500); experiment: Ratio of agonistic EC50 for S1P to compound for human S1P3 receptor by [35S]GTPgammaS binding assay; type: functional
Chain of Sphingosine 1-phosphate receptor 3 (Homo sapiens) (Q99500 whole entry): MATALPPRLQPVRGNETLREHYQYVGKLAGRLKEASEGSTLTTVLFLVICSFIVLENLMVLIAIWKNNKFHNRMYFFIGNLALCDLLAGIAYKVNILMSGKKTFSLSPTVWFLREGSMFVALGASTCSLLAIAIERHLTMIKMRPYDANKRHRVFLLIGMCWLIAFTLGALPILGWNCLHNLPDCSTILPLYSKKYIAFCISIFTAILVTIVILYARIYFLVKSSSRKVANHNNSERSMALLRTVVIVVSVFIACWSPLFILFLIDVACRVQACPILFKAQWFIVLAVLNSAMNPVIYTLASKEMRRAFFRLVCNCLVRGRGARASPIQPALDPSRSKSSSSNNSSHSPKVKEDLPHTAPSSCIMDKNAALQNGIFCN
Procedure, shortened: (§1)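 The chemically phosphorylated compounds were tested as agonists at each individual S1P receptor. Agonist-stimulated binding of GTP[γ-35S] to membranes was measured. EC50 and Emax were normalized to those of S1P run in the same assay.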

[4] = target: Sphingosine 1-phosphate receptor 1 (Homo sapiens) (UniProt P21453); experiment: Ratio of agonistic EC50 for S1P to compound for human S1P1 receptor by [35S]GTPgammaS binding assay; type: functional; procedure, shortened: as §1
Chain of Sphingosine 1-phosphate receptor 1 (Homo sapiens) (P21453 whole entry): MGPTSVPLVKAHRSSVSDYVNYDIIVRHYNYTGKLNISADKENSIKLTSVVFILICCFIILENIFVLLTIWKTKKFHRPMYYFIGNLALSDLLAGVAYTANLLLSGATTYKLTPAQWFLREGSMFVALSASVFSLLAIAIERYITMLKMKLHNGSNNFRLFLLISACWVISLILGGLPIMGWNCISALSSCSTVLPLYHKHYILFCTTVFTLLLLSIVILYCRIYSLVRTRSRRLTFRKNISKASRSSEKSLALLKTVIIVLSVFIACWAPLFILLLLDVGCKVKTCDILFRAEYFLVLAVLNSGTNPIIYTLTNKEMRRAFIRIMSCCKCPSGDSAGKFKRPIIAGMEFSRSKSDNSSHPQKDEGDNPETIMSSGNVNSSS

[5] = target: Sphingosine 1-phosphate receptor 5 (Homo sapiens) (UniProt Q9H228); experiment: Ratio of agonistic Emax for S1P to compound for human S1P5 receptor by [35S]GTPgammaS binding assay; type: functional; procedure, shortened: as §1
Chain of Sphingosine 1-phosphate receptor 5 (Homo sapiens) (Q9H228 whole entry): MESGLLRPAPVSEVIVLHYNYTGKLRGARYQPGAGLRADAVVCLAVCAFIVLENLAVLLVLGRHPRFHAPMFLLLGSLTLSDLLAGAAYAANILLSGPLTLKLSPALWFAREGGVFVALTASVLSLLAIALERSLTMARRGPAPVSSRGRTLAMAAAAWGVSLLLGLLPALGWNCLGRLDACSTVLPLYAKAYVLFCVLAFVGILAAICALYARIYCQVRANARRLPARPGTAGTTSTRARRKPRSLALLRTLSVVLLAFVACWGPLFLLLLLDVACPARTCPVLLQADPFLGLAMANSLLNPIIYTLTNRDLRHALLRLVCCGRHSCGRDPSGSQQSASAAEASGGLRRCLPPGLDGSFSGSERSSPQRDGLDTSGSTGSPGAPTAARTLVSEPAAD

[6] = target: Sphingosine 1-phosphate receptor 3 (Homo sapiens) (UniProt Q99500); experiment: Ratio of agonistic Emax for S1P to compound for human S1P3 receptor by [35S]GTPgammaS binding assay; type: functional; procedure, shortened: as §1
[7] = target: Sphingosine 1-phosphate receptor 2 (Homo sapiens) (UniProt O95136); experiment: Ratio of agonistic Emax for S1P to compound for human S1P2 receptor by [35S]GTPgammaS binding assay; type: functional; procedure, shortened: as §1
Chain of Sphingosine 1-phosphate receptor 2 (Homo sapiens) (O95136 whole entry): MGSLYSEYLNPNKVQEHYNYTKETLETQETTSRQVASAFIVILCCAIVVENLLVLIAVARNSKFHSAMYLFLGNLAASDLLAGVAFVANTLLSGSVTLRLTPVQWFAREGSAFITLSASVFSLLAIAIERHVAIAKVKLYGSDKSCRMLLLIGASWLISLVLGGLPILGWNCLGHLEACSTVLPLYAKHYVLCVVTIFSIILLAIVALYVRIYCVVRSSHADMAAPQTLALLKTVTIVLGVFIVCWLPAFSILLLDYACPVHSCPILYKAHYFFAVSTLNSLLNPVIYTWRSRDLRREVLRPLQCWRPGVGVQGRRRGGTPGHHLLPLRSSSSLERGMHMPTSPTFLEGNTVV

[8] = target: T2, Sphingosine 1-phosphate receptor 4 (Homo sapiens) (UniProt O95977); experiment: Ratio of agonistic Emax for S1P to compound for human S1P4 receptor by [35S]GTPgammaS binding assay; type: functional; procedure, shortened: as §1
T2 sequence (whole entry): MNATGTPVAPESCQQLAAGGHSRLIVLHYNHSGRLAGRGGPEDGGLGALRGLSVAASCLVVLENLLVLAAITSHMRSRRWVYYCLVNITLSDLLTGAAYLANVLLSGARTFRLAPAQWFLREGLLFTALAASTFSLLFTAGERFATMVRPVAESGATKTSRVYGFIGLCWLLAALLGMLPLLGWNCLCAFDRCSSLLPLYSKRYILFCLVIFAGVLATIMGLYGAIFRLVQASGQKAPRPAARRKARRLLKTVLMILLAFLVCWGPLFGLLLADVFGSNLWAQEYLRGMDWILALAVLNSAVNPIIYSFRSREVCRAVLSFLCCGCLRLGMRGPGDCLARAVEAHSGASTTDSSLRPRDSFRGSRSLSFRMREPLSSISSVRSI

[9] = target: T2, Sphingosine 1-phosphate receptor 4 (Homo sapiens); experiment: Ratio of agonistic EC50 for S1P to compound for human S1P4 receptor by [35S]GTPgammaS binding assay; type: functional; procedure, shortened: as §1
[10] = target: Sphingosine 1-phosphate receptor 1 (Homo sapiens) (UniProt P21453); experiment: Ratio of agonistic Emax for S1P to compound for human S1P1 receptor by [35S]GTPgammaS binding assay; type: functional; procedure, shortened: as §1
[11] = target: Sphingosine 1-phosphate receptor 5 (Homo sapiens) (UniProt Q9H228); experiment: Ratio of agonistic EC50 for S1P to compound for human S1P5 receptor by [35S]GTPgammaS binding assay; type: functional; procedure, shortened: as §1
[12] = target: Sphingosine 1-phosphate receptor 2 (Homo sapiens) (UniProt O95136); experiment: Ratio of agonistic EC50 for S1P to compound for human S1P2 receptor by [35S]GTPgammaS binding assay; type: functional; procedure, shortened: as §1
[13] = target: T1, Sphingosine kinase 2 (Homo sapiens); experiment: Activity at human SPHK2 at 100 uM

Row | Activity [1] | Activity [2] | Ratio EC50 [3] | Ratio EC50 [4] | Ratio [5] | Ratio [6] | Ratio [7] | Ratio [8] | Ratio EC50 [9] | Ratio [10] | Ratio EC50 [11] | Ratio EC50 [12] | Activity [13] | Structure (SMILES) | Activity (Mus musculus)
1 | 20% |  |  |  |  |  |  |  |  |  |  |  |  | CCCCCCCCc1ccc(-c2cnc([C@@](C)(N)CO)[nH]2)cc1 | 75%
2 |  | Active |  |  |  |  |  |  |  |  |  |  |  | CCCCCCCCc1ccc(-c2nc(C(C)(N)CO)no2)cc1 (centres undefined) | 
3 |  |  | 50.8 | 1.09 | 0.83 | 0.65 | 0 | 0.93 | 0.59 | 0.87 | 3.62 | inactive |  | CCCCCCCCc1ccc(-c2cnc([C@@](C)(N)COP(=O)(O)O)[nH]2)cc1.O=C(O)C(F)(F)F.O=C(O)C(F)(F)F | 75%
4 |  |  |  | 2.5 | 1 |  | 0 |  |  | 1 | 21.6 |  |  | CCCCCCCCc1ccc(-c2nc(C(C)(N)COP(=O)(O)O)no2)cc1 (centres undefined) | 
5 |  |  | 52.5 | 4.28 | 0.6 | 1 | 0 |  |  | 0.8 | 24.1 |  |  | CCCCCCCCc1ccc(-c2coc(C(C)(N)COP(=O)(O)O)n2)cc1 (centres undefined) | 
6 |  |  | 23 | 24.4 | 0.73 | 0.51 | 0 | 0.81 | 0.52 | 0.89 | 4.35 | inactive |  | CCCCCCCCc1ccc(-c2noc(C(C)(N)COP(=O)(O)O)n2)cc1 (racemic) | 
7 |  |  | 1000 | 8.09 | 0.83 | 0.61 | 0 | 1.19 | 4.13 | 0.92 | 16.1 | inactive |  | CCCCCCCCc1ccc(-c2cnc([C@](C)(N)COP(=O)(O)O)[nH]2)cc1.O=C(O)C(F)(F)F.O=C(O)C(F)(F)F | 75%
8 |  |  |  |  |  |  |  |  |  |  |  |  | inactive | CCCCCCCCc1ccc(-c2cnc([C@](C)(N)CO)[nH]2)cc1 | 75%
